The values below come from ChEMBL document CHEMBL1122327, “Replacement of aromatic or heteroaromatic groups in nonsteroidal antiinflammatory agents with the ferrocene group” (1983).

The source made the active and inactive calls. The calls are words filed in the database; no cut-off is given here.

Experiment [1] concerns Rattus norvegicus. Nature of the experiment: Evaluated for the percentage inhibition by adjuvant arthritis test at a dose of 50 mg/kg administarted perorally; Inactive. It counts as functional, organism-based. Also noted: dose 50 mg/kg.
The species entered for experiment [2] is Homo sapiens. Nature of the experiment: Evaluated for the inhibition of platelet aggregation at dose of 20 uM. It counts as functional. A digest of the protocol: (§1)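 Human platelet-rich plasma from citrated blood of volunteers who had taken no drugs for at least 10 days, adjusted to 300 000 platelets/μL with platelet-poor plasma. Compound added in PEG 300, then 8 min at 37 °C and 2 min equilibration with stirring at 1200 rpm. Collagen added to trigger aggregation. Maximum rise in light transmission measured within 1–2.5 h of the blood draw; % inhibition calculated against control.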

For experiment [3], the species on record is Homo sapiens. Nature of the experiment: Evaluated for the inhibition of platelet aggregation at dose of 100 uM. It counts as functional. A digest of the protocol:
as §1

For experiment [4], the species on record is Homo sapiens. Nature of the experiment: Evaluated for the inhibition of serotonin release from platelets at dose of 100 uM. The class given is functional. Summed up:
(§2)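 Human platelet-rich plasma at 300 000 platelets/μL, loaded with [3H]5-HT (0.5 μM final, 50 μCi/μmol) for 30 min at room temperature. Compound added in PEG 300 and incubated 10 min at 37 °C, then stirred with collagen (1.6 μL/mL final) for 5 min. Reaction stopped with EDTA and samples centrifuged. Supernatant radioactivity counted by scintillation; % inhibition calculated against vehicle-treated plasma.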

Experiment [5] is filed under the species Homo sapiens. Nature of the experiment: Evaluated for the inhibition of serotonin release from platelets at dose of 20 uM. It counts as functional. Summed up:
as §2

Experiment [6] has as its system Rattus norvegicus. Nature of the experiment: Evaluated for the percentage inhibition by adjuvant arthritis test at a dose of 100 mg/kg administarted perorally; Inactive. The class given is functional, organism-based. Also noted: dose 100 mg/kg.
For experiment [7], the system named is Rattus norvegicus. Nature of the experiment: Evaluated for the percentage inhibition by adjuvant arthritis test at a dose of 25 mg/kg administarted perorally; Inactive. It counts as functional, organism-based. Also noted: dose 25 mg/kg.
Experiment [8] relates to Rattus norvegicus. Nature of the experiment: Evaluated for the percentage inhibition by adjuvant arthritis test at a dose of 50 mg/kg administarted perorally. The class given is functional. Conditions: route oral.
Experiment [9] is filed under the species Homo sapiens. Nature of the experiment: percent inhibition of serotonin release from platelets at a concentration of 20 uM. The class given is functional. Summed up: (§3)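 Human platelet-rich plasma at 300 000/μL, loaded with [3H]5-HT (0.5 μM final) for 30 min at room temperature. Compound in PEG 300 incubated 10 min at 37 °C, then stirred with collagen (1.6 μL/mL final) for 5 min and stopped with EDTA. After centrifugation, supernatant radioactivity was counted by scintillation. Percent inhibition calculated against vehicle-treated plasma.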

The species named for experiment [10] is Homo sapiens. Nature of the experiment: Percent inhibition of collagen-induced platelet aggregation at a concentration of 100 uM. It counts as functional. A digest of the protocol: (§4)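 Human platelet-rich plasma from drug-free volunteers (citrated blood, 450 g spin), adjusted to 300 000 platelets/μL with platelet-poor plasma. Compound in PEG 300 preincubated 8 min at 37 °C, then 2 min equilibration with stirring at 1200 rpm. Aggregation triggered with collagen; maximum rise in light transmission read by aggregometer. Percent inhibition calculated against control. Runs done 1–2.5 h after blood draw.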

Experiment [11] is filed under the species Homo sapiens. Nature of the experiment: percent inhibition of serotonin release from platelets at a concentration of 100 uM. The class given is functional. A digest of the protocol:
as §3

Experiment [12] is filed under the species Homo sapiens. Nature of the experiment: Percent inhibition of collagen-induced platelet aggregation at a concentration of 20 uM. It counts as functional. Summed up:
as §4

Broadly, the inhibition is the drop in the measured response relative to a control, in per cent. Consider “2-[2-(3-Cyclopenta-2,4-dienylmethyl-Ferrocenoyl)-2-oxo-ethyl]-benzoic acid”, for which the inhibition result with Rattus norvegicus [1] was “inactive”. The inhibition in the experiment listed under Homo sapiens [2] stood at 7%; in the experiment filed under Homo sapiens [3], 28%; in the experiment listed under Homo sapiens [4] it was 0%; in the experiment filed under Homo sapiens [5], 3%.

As to “2-{5-[3-(4-Methyl-benzoyl)-Ferrocenoyl]-cyclopenta-1,3-dienyl}-acetamide”, the inhibition in the experiment filed under Homo sapiens [2] turned out to be 4%; in the experiment listed under Homo sapiens [3], 15%; in the experiment filed under Homo sapiens [4], 34%; in the experiment listed under Homo sapiens [5], 0%. For the same compound, the inhibition result in the experiment on Rattus norvegicus [6] is “inactive”.

Take “4-(3-Ferrocenoyl-cyclopenta-2,4-dienyl)-4-oxo-butyric acid”: the inhibition in the experiment listed under Homo sapiens [2] is 0%; in the experiment filed under Homo sapiens [3] it was 8%; in the experiment listed under Homo sapiens [4] it was 64%; in the experiment listed under Homo sapiens [5] it was 29%. Also, the inhibition entry in the experiment on Rattus norvegicus [7] is “inactive”.

Regarding “4-Ferrocenoyl-1-methyl-1H-pyrrole-2-acetate”, the inhibition result in the experiment with Rattus norvegicus [1] was “inactive”. The inhibition was 20% in the experiment filed under Homo sapiens [2], 27% in the experiment listed under Homo sapiens [3], 60% in the experiment filed under Homo sapiens [4] and 32% in the experiment listed under Homo sapiens [5].

A word on the inhibition in vivo: it is the change of the read-out against control, counted positive when it falls. As to `O=C(O)CCC(=O)c1ccc(-c2ccccc2)cc1` [FENBUFEN], the inhibition in vivo at 50 mg/kg in the experiment with Rattus norvegicus [8] was 71%.

Regarding `CC(C(=O)O)c1ccc(-c2ccccc2)c(F)c1` (stereo unspecified) [FLURBIPROFEN], the inhibition at 20 µM worked out at 86% in the experiment filed under Homo sapiens [9] and 88% in the experiment listed under Homo sapiens [12]. In addition, in the experiment with Rattus norvegicus [8], the inhibition in vivo at 50 mg/kg was 55%. The inhibition at 100 µM came out at 89% in the experiment listed under Homo sapiens [10] and 90% in the experiment listed under Homo sapiens [11].

Regarding `Cc1ccc(C(=O)c2ccc(CC(=O)O)n2C)cc1` [TOLMETIN], the results for the inhibition at 20 µM in the experiment listed under Homo sapiens [9] and in the experiment filed under Homo sapiens [12] were 90% and 74%, respectively. The inhibition in vivo at 50 mg/kg in the experiment with Rattus norvegicus [8] was 34%. Also, the inhibition at 100 µM was 85% in the experiment filed under Homo sapiens [10] and 88% in the experiment listed under Homo sapiens [11].

With “(3-Ferrocenoyl-cyclopenta-2,4-dienyl)-acetic acid”, the inhibition in the experiment filed under Homo sapiens [2] was 5%; in the experiment filed under Homo sapiens [3], 6%; in the experiment listed under Homo sapiens [4], 16%; in the experiment listed under Homo sapiens [5] it was 0%. The inhibition entry with Rattus norvegicus [6] was “inactive”.

“Methyl 5-Ferrocenoyl-1-methyl-1H-pyrrole-2-acetate”: the inhibition in the experiment listed under Homo sapiens [2] amounted to 0%; in the experiment listed under Homo sapiens [3] it was 6%; in the experiment listed under Homo sapiens [4] it was 0%; in the experiment filed under Homo sapiens [5], 3%. Besides, in the experiment on Rattus norvegicus [6], the inhibition entry was “inactive”.

As for “[3-(Cyclopenta-2,4-ferrocenoyl)-4-(4-methyl-benzoyl)-cyclopenta-1,3-dienyl]-acetic acid”, the inhibition in the experiment filed under Homo sapiens [2] is 2%; in the experiment filed under Homo sapiens [3] it was 6%; in the experiment listed under Homo sapiens [4], 23%; in the experiment listed under Homo sapiens [5] it was 0%. The inhibition result in the experiment on Rattus norvegicus [6] was “inactive”.

For the compound “calcium salt of 4-Ferrocenoyl-1-methyl-1H-pyrrole-2-acetate”, the inhibition in the experiment listed under Homo sapiens [2] is 2%; in the experiment listed under Homo sapiens [3], 3%; in the experiment listed under Homo sapiens [4] it was 12%; in the experiment filed under Homo sapiens [5] it was 10%. Also, the inhibition entry with Rattus norvegicus [6] is “inactive”.
